Reference: article PMC12830962 (Nature Communications, 2025)
Ends that are not written are not given here. * marks the point of attachment. Biotin = O=C1N[C@H]2[C@H](CS[C@H]2CCCCC(=O)*)N1; Ahx = NCCCCCC(=O)O

T1: Gal4-PPARα (PPARα-LBD) (Homo sapiens, UniProt Q07869)
T1 sequence (Q07869 239-466 limits assumed): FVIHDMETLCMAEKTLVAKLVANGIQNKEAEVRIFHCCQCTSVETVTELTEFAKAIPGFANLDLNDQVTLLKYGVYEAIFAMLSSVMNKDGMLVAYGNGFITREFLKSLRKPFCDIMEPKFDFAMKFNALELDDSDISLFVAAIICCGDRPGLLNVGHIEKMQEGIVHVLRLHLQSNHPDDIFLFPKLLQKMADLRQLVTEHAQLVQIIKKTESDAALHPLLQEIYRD

T2: His-hPPARγ-LBD (PPARγ2 residues 231–505) (human, UniProt P37231-1 231-505)
T2 sequence (looked up): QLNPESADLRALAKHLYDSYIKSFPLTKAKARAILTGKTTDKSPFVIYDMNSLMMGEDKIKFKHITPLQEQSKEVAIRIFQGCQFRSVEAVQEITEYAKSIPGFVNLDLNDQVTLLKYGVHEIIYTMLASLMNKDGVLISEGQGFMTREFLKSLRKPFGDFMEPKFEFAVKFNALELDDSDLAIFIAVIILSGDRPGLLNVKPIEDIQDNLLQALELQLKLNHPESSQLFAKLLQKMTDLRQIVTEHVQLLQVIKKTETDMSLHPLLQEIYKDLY


Assays:
[1] = test system: human adipocytes from a type 2 diabetic donor (PT5022); assay: Glucose uptake assay, adipocytes from type 2 diabetic donor; assay type: cell-based; conditions: 100 nM insulin
In short: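 Adipocytes from a type 2 diabetic donor were differentiated from preadipocytes and exposed on day 7 to test compound in DMEM with 0.2% BSA for 24 h. Uptake was read by luminescence (Glucose Uptake-Glo).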

[2] = biological target: T1, Gal4-PPARα (PPARα-LBD); assay: Gal4-PPARα LBD::UAS-luciferase reporter cotransfection assay in HEK293T cells; assay type: cell-based; conditions: 1 μΜ compound
In short: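 HEK293T cells were seeded at 3.3 × 10^6 per 10-cm plate. After 24 h they were PEI-transfected with 8 μg total DNA, Gal4-PPAR LBD plasmid and UAS-luciferase reporter at 1:1. After a further 24 h, cells were replated at 10,000 cells/well in 384-well plates, left 3 h, then given test compound or DMSO for 18 h. Luciferase was read with Britelite Plus.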

[3] = biological target: T2, His-hPPARγ-LBD (PPARγ2 residues 231–505); assay: AlphaScreen or HTRF

| Molecule | insulin-stimulated glucose uptake compared to DMSO [1] | PPARα activation compared to that observed with GW7647 treatment [2] | binding result [3] |
| --- | --- | --- | --- |
| CN(CCOc1ccc(CC2SC(=O)NC2=O)cc1)c1ccccn1 (stereo not shown) [Rosi, rosiglitazone] | significantly enhanced | – | – |
| Cc1c(C)n(Cc2cccc(OC(C)(C)C(=O)O)c2)c2ccc(C(=O)N[C@@H](C)c3ccc(C(C)(C)C)cc3)cc12 [SR10171] | significantly enhanced | ~ 45% | – |
| {Biotin-Ahx}-LTERHKILHRLLQEGSPSD [biotin-Ahx-SRC1-2 coactivator peptide] | – | – | binds |
